Measurements reported in ChEMBL document CHEMBL4177770, “Discovery of MK-6169, a Potent Pan-Genotype Hepatitis C Virus NS5A Inhibitor with Optimized Activity against Common Resistance-Associated Substitutions” (J Med Chem, 2018).
Changes are numbered by the printed parent chain.

Columns and labels:
[1] = AUC in Wistar Han rat at 10 mg/kg, po by LC/MS method; type: ADME, organism-based; settings: in vivo
Procedure, shortened: (§1)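 Male Wistar Han rats, two per dosing group, dosed orally at 10 mg/kg in 10% TWEEN. Plasma was separated from collected blood by centrifugation and analysed by LC/MS.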

[2] = Oral bioavailability in Wistar Han rat at 10 mg/kg by LC/MS method; type: ADME, organism-based; settings: in vivo; procedure, shortened: as §1
[3] = Half life in Wistar Han rat at 2 mg/kg, iv by LC/MS method; type: ADME, organism-based; settings: in vivo
Procedure, shortened: (§2)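 Male Wistar Han rats, two per group, dosed IV at 2 mg/kg in 60% PEG200. Plasma was obtained by centrifuging the blood, and compound concentrations were measured by LC/MS.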

[4] = Cmax in Wistar Han rat at 100 mg/kg, po by LC/MS method; type: ADME, organism-based; design: dose 100 mg/kg, route oral; settings: in vivo
Procedure, shortened: (§3)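 Single rising oral dose study in fed male Wistar Han rats, dosed PO in 10% TWEEN at the indicated doses. Plasma was obtained by centrifuging the blood, and compound levels were determined by LC/MS.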

[5] = Oral bioavailability in Beagle dog at 5 mg/kg by LC/MS method; type: ADME, organism-based, Canis lupus familiaris; settings: in vivo
Procedure, shortened: (§4)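 Beagle dogs, two animals per dosing group. Oral dose was given in 10% TWEEN. Blood was collected and spun to plasma, and plasma compound levels were measured by LC/MS.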

[6] = Drug level in Wistar Han rat at 300 mg/kg, po measured at 24 hrs by LC/MS method; type: ADME, organism-based; settings: in vivo, read-out: Drug uptake; procedure, shortened: as §3
[7] = Cmax in Wistar Han rat at 10 mg/kg, po by LC/MS method; type: ADME, organism-based; design: dose 10 mg/kg, route oral; settings: in vivo; procedure, shortened: as §1
[8] = Half life in Beagle dog at 1 mg/kg, iv by LC/MS method; type: ADME, organism-based, Canis lupus familiaris; settings: in vivo
Procedure, shortened: (§5)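 Beagle dogs, two animals per group, dosed IV at 1 mg/kg in 60% PEG200. Plasma was prepared from collected blood by centrifugation, and compound was quantified by LC/MS.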

[9] = Resistance ratio of EC90 for NS5A in HCV genotype 3a infected in HuH7 replicon cells to EC90 for NS5A in HCV genotype 1a infected in HuH7 replicon cells; type: cell-based
[10] = Cmax in Beagle dog at 5 mg/kg, po by LC/MS method; type: ADME, organism-based, Canis lupus familiaris; design: dose 5 mg/kg, route oral; settings: in vivo; procedure, shortened: as §4
[11] = Cmax in Wistar Han rat at 300 mg/kg, po by LC/MS method; type: ADME, organism-based; design: dose 300 mg/kg, route oral; settings: in vivo; procedure, shortened: as §3
[12] = system: Hepatitis C virus subtype 1a; test: Resistance ratio of EC90 for NS5A Y93H mutant in HCV genotype 1a infected in HuH7 replicon cells to EC90 for NS5A in HCV genotype 1a infected in HuH7 replicon cells; type: cell-based
[13] = Resistance ratio of EC90 for NS5A in HCV genotype 1b infected in HuH7 replicon cells to EC90 for NS5A in HCV genotype 1a infected in HuH7 replicon cells; type: cell-based
[14] = system: Hepatitis C virus subtype 1a; test: Resistance ratio of EC90 for NS5A L31V mutant in HCV genotype 1a infected in HuH7 replicon cells to EC90 for NS5A in HCV genotype 1a infected in HuH7 replicon cells; type: cell-based
[15] = MRT in Wistar Han rat at 100 mg/kg, po by LC/MS method; type: ADME, organism-based; settings: in vivo; procedure, shortened: as §3
[16] = Resistance ratio of EC90 for NS5A in HCV genotype 4a infected in HuH7 replicon cells to EC90 for NS5A in HCV genotype 1a infected in HuH7 replicon cells; type: cell-based
[17] = Drug level in Beagle dog at 5 mg/kg, po measured at 24 hrs by LC/MS method; type: ADME, organism-based, Canis lupus familiaris; settings: in vivo, read-out: Drug uptake; procedure, shortened: as §4
[18] = target: T1, Nonstructural protein 5A (Hepatitis C virus) (UniProt Q5L478); test: Inhibition of NS5A L31M mutant in HCV genotype 2b infected in HuH7 replicon cells assessed as decrease in viral replication after 3 days by RT-PCR method; type: cell-based; settings: Hepatitis C virus subtype 2b
T1 sequence (whole entry): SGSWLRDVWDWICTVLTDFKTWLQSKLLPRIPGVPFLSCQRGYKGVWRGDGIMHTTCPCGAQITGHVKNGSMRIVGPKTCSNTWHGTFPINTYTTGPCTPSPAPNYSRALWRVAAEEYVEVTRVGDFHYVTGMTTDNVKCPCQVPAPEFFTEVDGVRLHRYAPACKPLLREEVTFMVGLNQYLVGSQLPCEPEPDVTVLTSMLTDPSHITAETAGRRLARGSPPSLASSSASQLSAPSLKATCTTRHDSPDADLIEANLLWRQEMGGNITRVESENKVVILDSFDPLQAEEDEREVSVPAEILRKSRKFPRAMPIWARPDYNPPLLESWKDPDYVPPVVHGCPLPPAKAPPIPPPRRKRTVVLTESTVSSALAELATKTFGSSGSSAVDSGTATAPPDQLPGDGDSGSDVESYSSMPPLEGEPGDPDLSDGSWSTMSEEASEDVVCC

[19] = target: T1, Nonstructural protein 5A (Hepatitis C virus); test: Inhibition of NS5A in HCV genotype 1b infected in HuH7 replicon cells assessed as decrease in viral replication after 3 days by RT-PCR method; type: cell-based; settings: Hepatitis C virus subtype 1b
[20] = Tmax in Wistar Han rat at 300 mg/kg, po by LC/MS method; type: ADME, organism-based; settings: in vivo; procedure, shortened: as §3
[21] = AUC in Wistar Han rat at 100 mg/kg, po by LC/MS method; type: ADME, organism-based; settings: in vivo; procedure, shortened: as §3
[22] = target: T1, Nonstructural protein 5A (Hepatitis C virus); test: Inhibition of NS5A in HCV genotype 3a infected in HuH7 replicon cells assessed as decrease in viral replication after 3 days by RT-PCR method; type: cell-based; settings: Hepatitis C virus subtype 3a
[23] = Drug level in Wistar Han rat at 100 mg/kg, po measured at 24 hrs by LC/MS method; type: ADME, organism-based; settings: in vivo, read-out: Drug uptake; procedure, shortened: as §3
[24] = MRT in Wistar Han rat at 300 mg/kg, po by LC/MS method; type: ADME, organism-based; settings: in vivo; procedure, shortened: as §3
[25] = Clearance in Wistar Han rat at 2 mg/kg, iv by LC/MS method; type: ADME, organism-based; settings: in vivo; procedure, shortened: as §2
[26] = Resistance ratio of EC90 for NS5A L31M mutant in HCV genotype 2b infected in HuH7 replicon cells to EC90 for NS5A in HCV genotype 1a infected in HuH7 replicon cells; type: cell-based
[27] = Drug level in Wistar Han rat at 10 mg/kg, po measured at 24 hrs by LC/MS method; type: ADME, organism-based; settings: in vivo, read-out: Drug uptake; procedure, shortened: as §1
[28] = Tmax in Wistar Han rat at 100 mg/kg, po by LC/MS method; type: ADME, organism-based; settings: in vivo; procedure, shortened: as §3
[29] = AUC in Wistar Han rat at 300 mg/kg, po by LC/MS method; type: ADME, organism-based; settings: in vivo; procedure, shortened: as §3
[30] = AUC in Beagle dog at 5 mg/kg, po by LC/MS method; type: ADME, organism-based, Canis lupus familiaris; settings: in vivo; procedure, shortened: as §4
[31] = Clearance in Beagle dog at 1 mg/kg, iv by LC/MS method; type: ADME, organism-based, Canis lupus familiaris; settings: in vivo; procedure, shortened: as §5
[32] = target: T1, Nonstructural protein 5A (Hepatitis C virus); test: Inhibition of NS5A in HCV genotype 4a infected in HuH7 replicon cells assessed as decrease in viral replication after 3 days by RT-PCR method; type: cell-based; settings: Hepatitis C virus subtype 4a
[33] = target: T1, Nonstructural protein 5A (Hepatitis C virus); test: Inhibition of NS5A L31V mutant in HCV genotype 1a infected in HuH7 replicon cells assessed as decrease in viral replication after 3 days by RT-PCR method; type: cell-based; settings: Hepatitis C virus subtype 1a
[34] = target: T1, Nonstructural protein 5A (Hepatitis C virus); test: Inhibition of NS5A in HCV genotype 1a infected in HuH7 replicon cells assessed as decrease in viral replication after 3 days by RT-PCR method; type: cell-based; settings: Hepatitis C virus subtype 1a
[35] = Tmax in Wistar Han rat at 10 mg/kg, po by LC/MS method; type: ADME, organism-based; settings: in vivo; procedure, shortened: as §1
[36] = system: T2, Nonstructural protein 5A (Hepatitis C virus), Q5L478 [Y93H]; test: Inhibition of NS5A Y93H mutant in HCV genotype 1a infected in HuH7 replicon cells assessed as decrease in viral replication after 3 days by RT-PCR method; type: cell-based; settings: Hepatitis C virus subtype 1a
T2 sequence (whole entry): T1 sequence (whole entry) with Y93H

[37] = MRT in Wistar Han rat at 10 mg/kg, po by LC/MS method; type: ADME, organism-based; settings: in vivo; procedure, shortened: as §1
[38] = target: Genome polyprotein (Hepatitis C virus genotype 3a (isolate NZL1) (HCV)) (UniProt Q81258); test: Inhibition of NS5A in HCV genotype 3a NZL1 infected in HB1 replicon cells assessed as decrease in viral replication by TaqMan-based assay; type: cell-based
[39] = target: Genome polyprotein (Hepatitis C virus genotype 1b (isolate Con1) (HCV)) (UniProt Q9WMX2); test: Inhibition of NS5A in HCV genotype 1b Con1 infected in HB1 replicon cells assessed as decrease in viral replication by TaqMan-based assay; type: cell-based

Genome polyprotein (Hepatitis C virus genotype 3a (isolate NZL1) (HCV)), sequence (Q81258 whole entry): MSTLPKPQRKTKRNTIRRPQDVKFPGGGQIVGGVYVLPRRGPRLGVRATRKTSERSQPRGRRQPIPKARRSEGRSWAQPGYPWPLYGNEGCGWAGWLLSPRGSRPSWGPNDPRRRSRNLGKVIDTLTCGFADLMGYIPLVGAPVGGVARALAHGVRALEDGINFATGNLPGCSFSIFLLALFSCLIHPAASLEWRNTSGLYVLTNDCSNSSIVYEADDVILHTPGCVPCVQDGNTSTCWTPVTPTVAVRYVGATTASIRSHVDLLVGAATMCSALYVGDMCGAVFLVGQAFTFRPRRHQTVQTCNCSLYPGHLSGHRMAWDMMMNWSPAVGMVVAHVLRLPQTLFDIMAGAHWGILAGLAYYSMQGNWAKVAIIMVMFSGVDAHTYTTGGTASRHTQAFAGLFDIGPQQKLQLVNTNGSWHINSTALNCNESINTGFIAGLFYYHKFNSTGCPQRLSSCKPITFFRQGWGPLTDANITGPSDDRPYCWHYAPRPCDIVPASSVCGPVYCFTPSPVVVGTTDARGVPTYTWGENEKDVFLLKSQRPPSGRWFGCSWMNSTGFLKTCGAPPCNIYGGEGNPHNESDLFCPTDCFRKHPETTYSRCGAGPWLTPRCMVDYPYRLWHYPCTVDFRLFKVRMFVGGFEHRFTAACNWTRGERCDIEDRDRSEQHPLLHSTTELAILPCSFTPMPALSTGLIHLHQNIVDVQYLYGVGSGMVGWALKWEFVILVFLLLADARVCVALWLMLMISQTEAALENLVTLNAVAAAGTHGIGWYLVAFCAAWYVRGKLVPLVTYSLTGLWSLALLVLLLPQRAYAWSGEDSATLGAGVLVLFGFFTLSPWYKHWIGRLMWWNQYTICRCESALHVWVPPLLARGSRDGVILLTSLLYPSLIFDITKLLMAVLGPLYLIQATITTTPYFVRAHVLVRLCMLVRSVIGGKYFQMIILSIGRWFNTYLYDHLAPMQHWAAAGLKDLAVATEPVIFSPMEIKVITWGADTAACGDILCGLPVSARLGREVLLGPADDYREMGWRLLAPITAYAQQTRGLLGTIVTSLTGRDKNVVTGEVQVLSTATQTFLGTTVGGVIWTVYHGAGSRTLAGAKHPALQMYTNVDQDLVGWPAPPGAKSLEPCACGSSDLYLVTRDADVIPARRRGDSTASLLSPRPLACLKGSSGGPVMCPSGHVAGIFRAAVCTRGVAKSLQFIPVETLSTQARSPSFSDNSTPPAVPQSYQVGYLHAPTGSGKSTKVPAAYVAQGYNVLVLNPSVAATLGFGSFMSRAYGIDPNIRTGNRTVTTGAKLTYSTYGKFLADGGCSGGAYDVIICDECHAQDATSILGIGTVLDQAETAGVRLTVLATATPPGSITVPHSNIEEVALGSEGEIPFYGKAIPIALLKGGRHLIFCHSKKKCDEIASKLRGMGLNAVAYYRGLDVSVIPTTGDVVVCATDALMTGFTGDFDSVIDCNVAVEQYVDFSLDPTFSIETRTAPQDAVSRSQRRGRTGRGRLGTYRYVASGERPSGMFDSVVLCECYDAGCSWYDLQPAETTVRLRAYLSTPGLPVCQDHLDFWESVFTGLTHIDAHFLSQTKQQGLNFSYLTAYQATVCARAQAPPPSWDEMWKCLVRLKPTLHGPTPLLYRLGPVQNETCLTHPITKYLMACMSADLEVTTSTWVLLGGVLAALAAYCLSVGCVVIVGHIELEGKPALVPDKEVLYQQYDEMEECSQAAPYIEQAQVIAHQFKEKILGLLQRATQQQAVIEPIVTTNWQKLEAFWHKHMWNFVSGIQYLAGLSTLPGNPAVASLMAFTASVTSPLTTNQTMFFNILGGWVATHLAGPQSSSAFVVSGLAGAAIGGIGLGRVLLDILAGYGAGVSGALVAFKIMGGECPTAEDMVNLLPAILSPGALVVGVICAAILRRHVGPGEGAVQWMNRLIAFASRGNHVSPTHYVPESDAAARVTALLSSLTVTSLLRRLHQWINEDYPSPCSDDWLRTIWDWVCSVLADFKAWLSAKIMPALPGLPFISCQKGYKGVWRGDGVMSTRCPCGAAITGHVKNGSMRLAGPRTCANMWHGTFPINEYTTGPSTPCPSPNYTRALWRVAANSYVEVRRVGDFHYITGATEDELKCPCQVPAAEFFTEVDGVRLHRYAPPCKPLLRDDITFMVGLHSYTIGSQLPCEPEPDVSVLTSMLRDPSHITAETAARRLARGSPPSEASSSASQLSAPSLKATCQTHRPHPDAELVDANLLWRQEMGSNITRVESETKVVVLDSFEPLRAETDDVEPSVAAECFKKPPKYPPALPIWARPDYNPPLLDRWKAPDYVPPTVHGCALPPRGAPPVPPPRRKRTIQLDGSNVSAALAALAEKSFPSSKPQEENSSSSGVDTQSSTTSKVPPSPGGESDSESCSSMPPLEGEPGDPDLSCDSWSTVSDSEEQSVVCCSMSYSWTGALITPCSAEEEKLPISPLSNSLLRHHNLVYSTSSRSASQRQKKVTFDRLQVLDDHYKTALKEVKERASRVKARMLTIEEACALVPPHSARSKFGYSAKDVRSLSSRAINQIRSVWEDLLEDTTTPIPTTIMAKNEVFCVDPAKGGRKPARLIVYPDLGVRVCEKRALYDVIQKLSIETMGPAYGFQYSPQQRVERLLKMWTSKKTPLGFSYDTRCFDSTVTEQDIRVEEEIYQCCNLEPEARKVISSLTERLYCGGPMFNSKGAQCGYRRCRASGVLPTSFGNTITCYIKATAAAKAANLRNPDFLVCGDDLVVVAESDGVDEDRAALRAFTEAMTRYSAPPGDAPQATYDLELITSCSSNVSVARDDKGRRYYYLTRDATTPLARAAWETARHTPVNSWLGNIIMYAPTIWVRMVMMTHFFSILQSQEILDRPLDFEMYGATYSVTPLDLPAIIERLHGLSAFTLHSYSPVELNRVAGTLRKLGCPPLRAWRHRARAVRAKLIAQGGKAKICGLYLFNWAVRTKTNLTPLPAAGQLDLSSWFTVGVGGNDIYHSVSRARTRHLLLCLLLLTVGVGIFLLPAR

Structure (SMILES): COC(=O)N[C@H](C(=O)N1CCC[C@H]1c1ncc(-c2cc(F)c3c(c2)O[C@@H](c2ccc(C4CC4)s2)n2c-3cc3cc(-c4cnc([C@@H]5CCCN5C(=O)[C@@H](NC(=O)OC)C5CCOCC5)[nH]4)ccc32)[nH]1)C(C)C
- AUC [1]: 0.14 to 0.29 µM·h
- bioavailability [2]: 3.1%
- half-life [3]: 240 min
- Cmax [4]: 200 nM
- bioavailability [5]: 11%
- concentration at 24 h [6]: 32 nM
- Cmax [7]: 0.034 to 20 µM
- half-life [8]: 252 min
- Ratio [9]: < 10
- Cmax [10]: 460 nM
- Cmax [11]: 360 nM
- Ratio [12]: < 10
- Ratio [13]: < 10
- Ratio [14]: < 10
- MRT [15]: 8.3 h
- Ratio [16]: < 10
- concentration at 24 h [17]: 22 nM
- EC90 [18]: 0.014 nM
- EC90 [19]: 5 pM
- Tmax [20]: 4 h
- AUC [21]: 1.64 µM·h
- EC90 [22]: 8 pM
- concentration at 24 h [23]: 11 nM
- MRT [24]: 9.9 h
- clearance [25]: 18 mL/min/kg
- Ratio [26]: < 10
- concentration at 24 h [27]: 2 to 1000 nM
- Tmax [28]: 4 h
- AUC [29]: 3.99 µM·h
- AUC [30]: 2.61 µM·h
- clearance [31]: 4 mL/min/kg
- EC90 [32]: 5 pM
- EC90 [33]: 6 pM
- EC90 [34]: 4 pM
- Tmax [35]: 3 h
- EC90 [36]: 0.018 nM
- MRT [37]: 7.9 h

Structure (SMILES): COC(=O)N[C@H](C(=O)N1CCC[C@H]1c1nc(-c2ccc3c(c2)O[C@@H](c2ccccc2)n2c-3cc3cc(-c4c[nH]c([C@@H]5CCCN5C(=O)[C@@H](NC(=O)OC)C(C)C)n4)ccc32)c[nH]1)C(C)C
- EC90 [38]: 0.12 nM
- EC90 [39]: 6 pM
